Laboratory results taken from the EternaBench riboswitch data.

System: MS2 coat protein
Test: apparent Kd, MS2 coat protein; higher = weaker binding; RNA-MaP array
In short: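 Incubations were done at room temperature with fluorescently labeled MS2 coat protein at 1.5 nM to 3 μM and designed RNAs transcribed on an Illumina sequencing chip from sequenced DNA templates, with or without input ligand. Apparent Kd is the median of binding curves fitted for each cluster. Designs with fewer than 10 measured clusters were excluded.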

[1] = designed as: OFF switch for flavin mononucleotide, no ligand
[2] = ligand present: flavin mononucleotide, designed as: OFF switch for flavin mononucleotide
[3] = designed as: ON switch for flavin mononucleotide, no ligand
[4] = ligand present: flavin mononucleotide, designed as: ON switch for flavin mononucleotide
[5] = designed as: OFF switch for theophylline, no ligand
[6] = ligand present: theophylline, designed as: OFF switch for theophylline

Row | Sequence | apparent Kd [1] | apparent Kd [2] | apparent Kd [3] | apparent Kd [4] | further results
1 | UUAAAACUAGGAUAUACAUGAGGAUCACCCAUGUGAACACACAAACAAAGAAAAUAAUGUAGAAGGAGACUAUA | 10.8 nM | 8.87 nM |  |  | 
2 | CGGCCACAUGAGGAUCACCCAUGUAGUUCGUCUAAAGGAUAUCCAGGUGGGUGACUCCAAGGAGAAGGUUAGGACG |  |  | 54.7 nM | 39.3 nM | 
3 | AGACUCCUAGCAGGAUAUGUUCAAGGAACAAAGAGAACAUGAGGAUCACCCAUGUACACAUAUGAACAGAAGGGCUGAAGAAAA |  |  | 8.24 nM | 6.66 nM | 
4 | CAUGUAGGCGAGAAGGCAACCGCGGUCCGGGAUUGAGGAUAUCGGCCAGGUGAUCCCGCCCAACAUGAGGAUCACCCAUGUAGC | 339 nM | 202 nM |  |  | 
5 | ACAUGAGGAUCACCCAUGUUAUAGGGCAGGGAACGGAGCAUCUAGGAUAUUGUACACCGGCUACACAAGAAGGAGACCGAAGCU | 15.7 nM | 12.3 nM |  |  | 
6 | UCCUAUUCAGGAUAUGCGACACGAAACAUGAGGAUCACCCAUGUCUGGGCACCUCAAAGCGCAGAAGGGAACAACG | 665 nM | 321 nM |  |  | 
7 | GAGGCUCAUAUGUAGGAUAUUCAAGGAGCUACAUGAGGAUCACCCAUGUUCGGACGCCAAUUUUUGAAGAAGGACAAGACAGUGUU |  |  | 54.6 nM | 16.2 nM | 
8 | AAAACUUCUAAGAAGGUGAUUUGGGCAUAUCGUCGUUUUACAUGAGGAUCACCCAUGUUUAACGUCAAGGAUAUUAGGGAUUCC | 6.11 nM | 5.9 nM |  |  | 
9 | AGCAAUACAUAAGGAUAUGACAUCCAAGAGGAAUCAGAAGGUAUGCAGGCGACAUGAGGAUCACCCAUGUAAUCAUGAGGCAAU |  |  | 19.4 nM | 15.8 nM | 
10 | UCAAAAUGAUAGAAGGAGGCAAUACUCGCACCUAACAUGAGGAUCACCCAUGUCUGCAGGUUGACCUAGGAUAUAUGCAGUGGA |  |  | 14.6 nM | 9.35 nM | 
11 | UACAAAUAUCAUUACAUGAGGAUCACCCAUGUGGGACGUCGUAGAAGGGAGAUUCAAAUACAAGCUCAGGAUAUACAACUUCUG |  |  | 181 nM | 80.1 nM | 
12 | GCAUGCGGCAAGGAUAUCAAUGCUAUGGUCUAAUGAGAAGGUGCCACAUGAGGAUCACCCAUGUUUCCGGCGAG | 30.8 nM | 123 nM |  |  | 
13 | CCUCUCUUCCAGAAGGCUAUCCUAGCAUACGAUAGAGGAUAUGGACCACAAUACGGGUAGAGACACAUGAGGAUCACCCAUGUU |  |  | 72.4 nM | 185 nM | 
14 | CCGUUCGCCGAGAAGGGACAGGACUUAAUAGCGUCAGGAUAUCGCGGACCGUGAUUCUAUGACAUGAGGAUCACCCAUGUGCUU | 34.7 nM | 11.7 nM |  |  | 
15 | ACAUAGUAAGGAUAUCUCCUGUUCGAGAAAGAGAGGCAUAAAGAGAAGGUACAUGAGGAUCACCCAUGUGACGA | 7.51 nM | 7.26 nM |  |  | 
16 | CAAGAAUGACGUACAGAUAACAAUAACGAUACCAGUACAUCAUUAUACCCUUGGCAGCGUUUCACAUGAGGAUCACCCAUGUACA |  |  |  |  | apparent Kd [5]: 17.4 nM; apparent Kd [6]: 18.4 nM
17 | GGAUGAAGGAAGGAUAUUACGCAGCAACGACCGUAAGAAGGUCCAACAUGAGGAUCACCCAUGUGGUGCUUACU | 33.2 nM | 159 nM |  |  | 
18 | UCAUAUUAAGGCGAGGAUAUACACGAUCCCACAUGAGGAUCACCCAUGUUUUGAUCAUGCCCUGUGUAGAAGGCGCACCUACGGGA |  |  | 78.9 nM | 49.5 nM | 
19 | UCUUUUCAACAGAAGGAAUGCAGGCGAUAUGAUUGUUUCCGUCAGACAUGAGGAUCACCCAUGUAUUAGGAUAUGUGAAACAGU | 6.2 nM | 7.15 nM |  |  | 
20 | GCAAGGGUGCGAGGAUAUAUUAGAGUCUCUGGAAUAGAAGGCGCAAACAGUGUACAUGAGGAUCACCCAUGUGUAUAUACUGCU | 11 nM | 10.2 nM |  |  | 
21 | GUGCCACAUGAGGAUCACCCAUGUUUGGCAAGCAAAGGAUAUGGAAUGAUGGCUCGCAGCCCAGAAGGUUGUUGUG |  |  | 4.52 nM | 4.76 nM | 
22 | AACAUACAUGAGGAUCACCCAUGUCAAGAGAUGAAAGGAUAUAACUCUAUCAGGGUAAAGUAAGAAGGUUCGACUA |  |  | 23.5 nM | 20.1 nM | 
23 | CGAGGACAUGAGGAUCACCCAUGUGACCGUGCCAAAGGAUAUCACAGGAAAUAAUACAGUUGAGAAGGUUGAUCGG |  |  | 47.1 nM | 17.6 nM | 
24 | AAGGGCGACGGACAGGAUAUAGUUAUUGUUACAUGAGGAUCACCCAUGUCUCCAGGUCUUUGACGCUAGAAGGGUCCCUCCUCGAC |  |  | 61.2 nM | 26.5 nM | 

Row | Sequence | apparent Kd [1] | apparent Kd [2] | apparent Kd [3] | apparent Kd [4] | further results
25 | UGAAACUAGCCUAAGGAUAUAUAAGUGUGAACAUGAGGAUCACCCAUGUAUGGGAACAAGUGCUGAUAGAAGGUAGGAAUCUCCAA |  |  | 80.3 nM | 43.2 nM | 
26 | CCGGCGGAAGGAUAUUGCGAUGACCACAUGAGGAUCACCCAUGUCAACUUGAUCCGGGUACAAGAAGGUCCAGCGA | 19.3 nM | 15.9 nM |  |  | 
27 | CCCUCGUCAACGGCCGCCACUGUGAUUCACUAAGAUAAUAUUGCACAUGAGGAUCACCCAUGUCUCAGGACCGGGUUGGUGUGUC |  |  |  |  | apparent Kd (designed as: ON switch for tryptophan, no ligand): 105 nM; apparent Kd (ligand present: tryptophan, designed as: ON switch for tryptophan): 65.9 nM
28 | ACUCAGUGAGGAUAUAUAGACGAGGAAAAGUGGAAACUUGAAUAGAAGGCACAUGAGGAUCACCCAUGUCGACG | 8.5 nM | 10.8 nM |  |  | 
29 | UAUUUGGGCAAGAAGGCAGGUUACAGCCAGCAUUAUCCACAUGAGGAUCACCCAUGUUCGGCGACUGAGGAUAUUGCCAAACCU | 38.5 nM | 37.5 nM |  |  | 
30 | CUGUACCGAAUAGGAUAUGAAAAGAAGGUAAAUUCAGAAGGAUUCAAUUAAUUUACAUGAGGAUCACCCAUGUCUAAGCAAACA |  |  | 12.2 nM | 8.39 nM | 
31 | UCCCAUAUAGUAGGAUAUCUGCUACAUGAGGAUCACCCAUGUCAUAUUUUUUACCAGUCUUAGAUAGAGAAGGACUGUGGACCU |  |  | 590 nM | 373 nM | 
32 | GAGCCACAUGAGGAUCACCCAUGUCAGGAUAUCGCAAGCGGGAAUAAGCCAACGUCUACGAGAAGGGACUAAUG | 9.79 nM | 10.3 nM |  |  | 
33 | AGUACAUCGGAGAAGGUGCAAGGUUAGCUUUCGCAAGGAUAUCCACACCCUUAGUACAGUGCUACAUGAGGAUCACCCAUGUUA | 10.1 nM | 10.2 nM |  |  | 
34 | GCGUGUUAUAGUCAUCGUGAGCGUCCAUCCCGAGGACCGGUACGGCCGCCACUCGCCACAGGACAUGAGGAUCACCCAUGUUAUG |  |  |  |  | apparent Kd (designed as: OFF switch for tryptophan, no ligand): 15 nM; apparent Kd (ligand present: tryptophan, designed as: OFF switch for tryptophan): 17 nM
35 | UGAGUUUACUGAGGAUAUUCGGGUCCGACGACAUGAGGAUCACCCAUGUUAGUAAUGCUGCAAGGGAAGAAGGCAGAAAGAACU | 13.7 nM | 10.7 nM |  |  | 
36 | GCAUAUGCAUACAUGAGGAUCACCCAUGUGGAACUAAGGGCGAAGGAUAUGUGUUAAACUACGAGACAGAAGGUCGUGAGUAGA |  |  | 19.9 nM | 15.2 nM | 
37 | CAAUGCGGUUAGGAUACCAGCGACACACACUUCUCACAACACAUGAGGAUCACCCAUGUCCGCCCUUGGCAGCCUUGACUAAGGU |  |  |  |  | apparent Kd [5]: 30.1 nM; apparent Kd [6]: 146 nM
38 | CUUCCACGAGGAUAUCCGUUAACGGACAUGAGGAUCACCCAUGUUAUCCUCACGUCAGCAGGAGAAGGCGUCUCAU | 22.5 nM | 33 nM |  |  | 
39 | UAGCGUUCCUCAGGAUAUCCUUAAGUGGACAUGAGGAUCACCCAUGUGUGAUUCUGGGUGUUAUGGGAGAAGGGAGGGUGAUGA | 300 nM | 47.5 nM |  |  | 
40 | UCCCAGUAACAUGAGGAUCACCCAUGUUGGAGUGUGCCUGCUCAGGAUAUUCGCGGCAUAAAAGUGAAGAAGGGAGCUCAAACG | 13.1 nM | 11.3 nM |  |  | 
41 | AAUAUAGCAGGAUAUACAGAACACCAAUAGACUUCGUUUAGACAUGAGGAUCACCCAUGUAGAAGGGCUCAGAC | 9.85 nM | 9.18 nM |  |  | 
42 | CCUUCCUAGUGAGGAUAUCGGCUUGGACUCGAGCGAGAAGGCACCUAAUCGAAGAACUUUUAUCCACAUGAGGAUCACCCAUGU |  |  | 11.8 nM | 11.1 nM | 
43 | CUUGUGUGAGGAUAUUAGACACAAUCCGACAGCGGGAUAGUUAAGAAGGCACAUGAGGAUCACCCAUGUUGAGU | 44.2 nM | 81.2 nM |  |  | 
44 | GUCAGGCAACAGAAGGGAGGAUAUAACCGACAUGAGGAUCACCCAUGUGUAAAAGAAACAGUCGCUCAGGAUAUGUUCAACGUG |  |  | 15.9 nM | 9.36 nM | 
45 | AGAUCGCAAUAAGGAUAUGCACCUAAGACUCAAAGAACUCUUGACAUGAGGAUCACCCAUGUAACGCAGAAGGUAUAUGACUCA |  |  | 21 nM | 15.1 nM | 
46 | ACUCAGUCAGGAUAUAGAGCCGCACGAGAUCGUGACUCGAUCUAGAAGGGACAUGAGGAUCACCCAUGUUAAGA | 12.7 nM | 20.8 nM |  |  | 
47 | AGUUCACAGGUGAGGAUAUCGGAGCACACAGACAGCGAGAAGGCACAUGAGGAUCACCCAUGUGGUCAGAAAAC | 8.73 nM | 10.8 nM |  |  | 
